The source of these data is ChEMBL document CHEMBL1629654, “Breakthrough Aspergillus fumigatus and Candida albicans double infection during caspofungin treatment: laboratory characteristics and implication for susceptibility testing” (2009).

As a reminder, the MIC is the lowest concentration that inhibits growth of the organism. Low readings indicate inhibition by little substance, high ones a need for much substance.

Values after ≈ are worked out from the molar mass of the structure shown. Active and inactive are the calls of the source. No cut-off for these calls is given here. Bounds are passed on as bounds.

The test system of assay [1] is Candida albicans. The assay is described as follows: Antimicrobial activity against Candida albicans isolate R after 48 hrs by microdilution method. The assay is classed as functional. The gist of the method: (§1)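 Broth microdilution in microtiter plates, read spectrophotometrically at 490 nm. MIC taken as the lowest drug dilution giving 50% growth inhibition. C. krusei […] run as control in each run. Read at 24 h and 48 h; trailing growth noted at 48 h.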
Background: Broth dilution looks for growth in wells or tubes with falling amounts of substance.

The test system of assay [2] is Candida albicans. The assay is described as follows: Antimicrobial activity against Candida albicans isolate C after 48 hrs by microdilution method. The format is functional. In a few lines:
as §1

Assay [3] has as its system Candida albicans. The experiment in a line: Antimicrobial activity against Candida albicans isolate C after 24 hrs by microdilution method. The assay is classed as functional. In a few lines: as §1
Assay [4] relates to Candida albicans. The experiment in a line: Antimicrobial activity against Candida albicans isolate C after 48 hrs by EUCAST microdilution method. The format is functional. In a few lines:
(§2)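 EUCAST broth microdilution, plates read spectrophotometrically at 490 nm. MIC is the lowest dilution giving 50% growth inhibition. C. krusei […] control included in each run.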

Assay [5] relates to Candida albicans. The experiment in a line: Antimicrobial activity against Candida albicans isolate R after 48 hrs by EUCAST microdilution method. The format is functional. The gist of the method:
as §2

The test system of assay [6] is Candida albicans. The assay is described as follows: Antimicrobial activity against Candida albicans isolate R after 24 hrs by microdilution method. The assay is classed as functional. The gist of the method:
as §1

The test system of assay [7] is Candida albicans. The assay is described as follows: Antimicrobial activity against Candida albicans isolate R infected in NMRI mouse assessed as decrease in kidney bacterial burden at 50 mg/kg, ip measured on day 4. The format is functional, organism-based. On the set-up: dose 50 mg/kg. The gist of the method:
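NMRI mice (26–30 g), seven per group, were inoculated iv on day 0 with C. albicans (1 × 10^5 CFU). They received ip treatment on days 1–3 with anidulafungin 12 mg/kg or fluconazole 50 mg/kg; controls received saline. On day 4, kidneys were homogenised in saline and CFU counted by spot plating of 10-fold dilutions. Results are log10 CFU/ml; detection limit 50 CFU/ml; Mann-Whitney test.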

The subject of assay [8] is Candida albicans. The experiment in a line: Antimicrobial activity against Candida albicans isolate S infected in NMRI mouse assessed as decrease in kidney bacterial burden at 50 mg/kg, ip measured on day 4. On the set-up: dose 50 mg/kg. The assay is classed as functional, organism-based.

`CC[C@@H]([C@H](C)O)n1ncn(-c2ccc(N3CCN(c4ccc(OC[C@@H]5CO[C@@](Cn6cncn6)(c6ccc(F)cc6F)C5)cc4)CC3)cc2)c1=O` [POSACONAZOLE]: the MIC against Candida albicans [1], with Candida albicans [2], in the assay on Candida albicans [3], in the assay with Candida albicans [4], against Candida albicans [5] and against Candida albicans [6] was at most 0.03 µg/mL throughout.
Turning to `OC(Cn1cncn1)(Cn1cncn1)c1ccc(F)cc1F` [FLUCONAZOLE], the result in the assay with Candida albicans [7] and with Candida albicans [8] was Active. For the same compound, the MIC is at most 0.125 µg/mL against Candida albicans [1]; at most 0.25 µg/mL in the assay with Candida albicans [2]; 0.25 µg/mL (≈ 0.816 µM) against Candida albicans [3]; 0.125 µg/mL (≈ 0.408 µM) with Candida albicans [4]; at most 0.125 µg/mL with Candida albicans [5]; at most 0.125 µg/mL against Candida albicans [6].
On to `CCC(C)n1ncn(-c2ccc(N3CCN(c4ccc(OCC5COC(Cn6cncn6)(c6ccc(Cl)cc6Cl)O5)cc4)CC3)cc2)c1=O` (stereo not given) [ITRACONAZOLE], for which the MIC with Candida albicans [1], against Candida albicans [2], against Candida albicans [3], against Candida albicans [4], against Candida albicans [5] and in the assay on Candida albicans [6] was at most 0.03 µg/mL in each case.
